Active and inactive are the calls of the source.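 How the source made its calls, unless noted: active means compounds giving at least 50% inhibition in the cell-based MKP-3 phosphatase rescue imaging test; inactive means the rest.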

Assay [1] in a line: inhibitors of TNFa-induced NFkB p65 translocation, primary screen, imaging, HUVEC, MLSMR starter and 10KST1 sets (AID 438;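 active means inhibition above 20% together with a positive visual image hit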;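 further: compound added about 3h40 before a 20 min TNFalpha stimulation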;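 on inhibition: signal is the nuclear over cytoplasmic p65 intensity ratio per well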). The following applies: HUVEC TNFa-induced p65 nuclear translocation; cell count: measured here: nuclei count (cytotoxicity indicator), at 2.08 µM; inhibition: at 2 µM, stronger effect = higher value, 0% TNFa-plus-vehicle, 100% no-TNFa wells.
A short description of assay [2]: endothelial E-selectin expression blockers – imaging, HUVEC, immunofluorescence, MLSMR starter and 10KST1 sets, primary screen (AID 487;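 active means visually confirmed hit in the image check and inhibition above 20%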;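 on inhibition: signal is fraction of cell area covered by stained E-selectin grains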;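 on nuclei count: 100% = median nuclei count of all wells on the same plate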). The settings on record: HUVEC TNFalpha-induced E-selectin immunofluorescence imaging, at 2 µM; inhibition: stronger effect = higher value; nuclei count: measured here: cell number, toxicity.
A short description of assay [3]: Primary imaging screen for DUSP6 inhibitors that restore phospho-Erk in transfected HeLa cells, chemical complementation (AID 609).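 On inhibition: phospho-Erk level distribution per well compared with pooled transfected vehicle control wells.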 The settings on record: HeLa MKP-3 transfected, phospho-Erk imaging KS statistic, at 10 µM, cells stimulated with TPA for 15 min.
The target in assay [4] is Dual specificity protein phosphatase 6 (Homo sapiens) (UniProt Q16828). The assay is described as above. The following applies: HeLa MKP-3 transfected, phospho-Erk imaging KS statistic; at 10 µM; stronger effect = higher value; cells stimulated with TPA for 15 min.
Dual specificity protein phosphatase 6 (Homo sapiens), sequence (Q16828 whole entry, looked up): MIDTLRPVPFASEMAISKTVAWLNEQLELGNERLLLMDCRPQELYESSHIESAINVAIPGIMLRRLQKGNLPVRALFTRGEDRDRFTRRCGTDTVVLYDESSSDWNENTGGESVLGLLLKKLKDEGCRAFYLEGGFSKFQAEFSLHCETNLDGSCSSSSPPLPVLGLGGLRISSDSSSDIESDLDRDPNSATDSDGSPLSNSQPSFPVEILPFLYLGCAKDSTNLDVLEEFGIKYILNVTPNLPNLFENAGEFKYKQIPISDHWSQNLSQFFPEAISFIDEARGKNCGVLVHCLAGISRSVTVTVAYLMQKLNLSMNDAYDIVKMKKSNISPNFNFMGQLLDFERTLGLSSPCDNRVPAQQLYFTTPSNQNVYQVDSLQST
Assay [5] deals with Voltage-gated potassium channel subunit beta-2 (Rattus norvegicus) (UniProt P62483). The experiment in a line: inhibitors of rat Kvbeta2 reductase activity – biochemical, NADPH fluorescence, primary screen (AID 622;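 active means fluorescence slope higher than the sample average by over 3 SD, cut at about -0.22 in these data, passing the limit was not always enough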;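 further: slope of raw intensity against log time taken from 70 to 1610 s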). The following applies: recombinant KvBeta, 4-cyanobenzaldehyde reduction, at 10 µM, stronger effect = higher value.
Voltage-gated potassium channel subunit beta-2 (Rattus norvegicus), sequence (P62483 whole entry, looked up): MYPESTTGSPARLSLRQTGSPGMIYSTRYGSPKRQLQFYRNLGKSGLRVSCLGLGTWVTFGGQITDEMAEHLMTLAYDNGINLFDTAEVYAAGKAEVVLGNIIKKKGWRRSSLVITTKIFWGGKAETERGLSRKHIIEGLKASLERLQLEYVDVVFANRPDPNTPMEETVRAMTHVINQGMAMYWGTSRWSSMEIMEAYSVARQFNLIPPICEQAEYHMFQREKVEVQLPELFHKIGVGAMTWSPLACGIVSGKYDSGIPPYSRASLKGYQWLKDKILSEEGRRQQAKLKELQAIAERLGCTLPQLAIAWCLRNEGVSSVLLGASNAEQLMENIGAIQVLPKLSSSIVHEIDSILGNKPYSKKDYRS
Assay [6] has the same target. Briefly: enhancers of rat Kvbeta2 NADPH turnover – biochemical, NADPH fluorescence, primary screen (AID 623;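 active means NADPH fluorescence slope more negative than the mean of all samples by about 3 SD, 99.7% confidence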;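 further: fluorescence intensity change per second fitted from 20 to 320 s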). The following applies: Recombinant KvBeta, NADPH fluorescence decrease slope, 10 min; at 10 µM; stronger effect = lower value.
Assay [7] has as its target Muscarinic acetylcholine receptor M4 (Homo sapiens) (UniProt P08173). The experiment in a line: M4-linked GIRK flux change, two-sided – cell-based, HEK293 M4/GIRK, thallium flux, BTC-AM, M4 allosteric agonist project, primary screen (AID 625;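 active means fluorescence slope after compound addition differing from the mean of all tested samples at 99.7% confidence, mostly higher but some lower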;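 further: thallium influx through GIRK channels coupled to M4 in HEK293 cells with BTC-AM dye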). The following applies: at 10 µM, actives lie on both sides. A digest of the protocol: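 Material: HEK293 cells with M4 receptor and GIRK channels; Times: cells overnight at 37 °C, BTC-AM loading 1 h, reads 2 min total; Technique: kinetic BTC-AM fluorescence sampled at 1 Hz, 10 s pre-addition baseline; Read-out basis: slope over 15–24 s of trace normalized to starting intensity; Controls: carbachol positive, DMSO negative.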

Assay [8] can be described thus: inhibitors of larval lipid processing in zebrafish, primary screen, whole organism, PED6 fluorescence, gall bladder and intestine (AID 686;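 active means a full or partial loss of lipid-probe fluorescence in the fish gall bladder, intestine or both, judged by eye; inactive means no fluorescence loss, or compound toxic to the fish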;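 further: larvae 5 to 7 days old with five fish per well; signal comes from phospholipase A2 cleavage of quenched PED6 carried via bile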). The following applies: Zebrafish larvae PED6 lipid processing, fluorescence scoring; screened at 20 µM (by protocol). In short, it runs like this: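 Incubation: overnight exposure of larvae to compound plus PED6 / Test system: live zebrafish larvae aged 5-7 days, whole organism / Amount: 5 larvae per well / Read-out basis: visual per-well fluorescence inhibition score / Signal: visual fluorescence microscopy scoring of gall bladder, gut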

Assay [9] is described as follows: loss of swimming-algae plug formation – whole organism, Chlamydomonas reinhardtii, WT vs cilia-less mutant, absorbance, 96-well, primary screen (AID 463189;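 active means inhibition at or above 50% relative to wild type and mutant plate controls; inactive means inhibition below 50%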;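 further: 0% = wild type cc124 cells in DMSO and 100% = ciliumless bld1 mutant cells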). The following applies: Chlamydomonas reinhardtii gravitaxis, OD600 absorbance, 2 days; at 10 µM; stronger effect = higher value.
Setting [10] is: measured here: cell density z-score.
Setting [11] is: measured here: nuclear c-Myc green intensity z-score.
The mark [12] stands for this setting: measured here: nuclear pErk red intensity z-score, stronger effect = higher value.

Muscarinic acetylcholine receptor M4 (Homo sapiens), sequence (P08173 whole entry, looked up): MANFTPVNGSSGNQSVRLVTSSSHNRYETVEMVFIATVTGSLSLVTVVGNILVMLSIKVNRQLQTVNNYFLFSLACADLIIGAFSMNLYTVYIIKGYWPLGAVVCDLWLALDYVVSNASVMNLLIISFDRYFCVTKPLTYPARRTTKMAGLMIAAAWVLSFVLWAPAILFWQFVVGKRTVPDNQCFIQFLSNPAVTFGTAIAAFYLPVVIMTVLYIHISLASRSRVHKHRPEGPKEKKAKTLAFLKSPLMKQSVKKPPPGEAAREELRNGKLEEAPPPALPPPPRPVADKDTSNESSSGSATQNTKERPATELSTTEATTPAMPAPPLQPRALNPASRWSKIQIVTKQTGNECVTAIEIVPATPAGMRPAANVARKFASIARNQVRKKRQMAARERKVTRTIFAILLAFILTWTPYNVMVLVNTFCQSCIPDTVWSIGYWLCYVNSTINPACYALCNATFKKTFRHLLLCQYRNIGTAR

With `O=S(=O)(N[C@@H]1C[C@H]2CC[C@@H]1C2)c1cccs1`, the cell count in [1] is 433. Moreover, the inhibition in assay [1] was -8.9% (inactive); in assay [2], -51.9% (inactive); in [4], 9.37% (inactive); in assay [9], -1.87% (inactive). This molecule displayed a nuclei count in assay [2] of 155%. The results for the z-score in assay [3] (setting [10]), in assay [3] (setting [11]) and in assay [3] (setting [12]) were 1.4, -0.527 and -0.281, respectively. Moreover, the values for the fluorescence slope in assay [5] and in [7] were -0.458 (inactive) and 0.00569 (inactive), respectively. The NADPH fluorescence slope in [6] was -3.1e-05 (inactive). Besides, the molecule was called inactive in assay [8].
`O=C1CC(c2ccccc2)n2nc(N3C(=O)c4ccccc4C3=O)nc2N1` (centres undefined): the cell count in assay [1] turned out to be 397. The inhibition in assay [1] is 3% (inactive); in [2], -72.9% (inactive); in assay [4], 2.71% (inactive); in assay [9] it was 21.6% (inactive). This molecule displayed a nuclei count in assay [2] of 114%. In addition, the values for the z-score in assay [3] (setting [10]), in [3] (setting [11]) and in assay [3] (setting [12]) were 0.561, 0.157 and -0.686, respectively. For the same molecule, the fluorescence slope is -0.441 (inactive) in assay [5] and 0.00457 (inactive) in assay [7]. Further, the NADPH fluorescence slope in [6] is -1.7e-05 (inactive). Besides, in assay [8], the call was inactive.
`CCOc1ccc2nc(NC(NC(=O)CC)(C(=O)OC)C(F)(F)F)sc2c1` (centres undefined): in [1], the cell count was 362. Also, the inhibition in assay [1] was -7% (inactive); in [2] it was -214% (inactive); in assay [4], 3.42% (inactive); in assay [9], -2.07% (inactive). The same molecule returned a nuclei count in assay [2] of 195%. In addition, the z-score is -0.714 in [3] (setting [10]), 0.587 in assay [3] (setting [11]) and 0.266 in assay [3] (setting [12]). Besides, the fluorescence slope in assay [5] was -0.424 (inactive); in [7] it was 0.00487 (inactive). Further, the NADPH fluorescence slope in assay [6] is -8.8e-05 (inactive). Further, in assay [8], the molecule was classed as inactive.
Regarding `CC(NC(=O)c1ccc(=O)oc1)c1ccccc1` (centres undefined), the cell count in [1] worked out at 544. Further, the inhibition is 4.1% (inactive) in assay [1], 56.8% (inactive) in assay [2], 13.9% (inactive) in assay [4] and 6.14% (inactive) in assay [9]. Further, in [2], the nuclei count is 167%. The z-score in assay [3] (setting [10]) was -0.00091; in assay [3] (setting [11]), 1.16; in [3] (setting [12]) it was 1.91. Further, the fluorescence slope in [5] is -0.409 (inactive); in [7] it was 0.00521 (inactive). The NADPH fluorescence slope in assay [6] is -5.3e-05 (inactive). Moreover, the molecule was called inactive in assay [8].
As to `CCCSc1nc(N2CCOCC2)c2c(c1C#N)CCCC2`, in [1], the cell count came to 569. Moreover, the inhibition was -12.9% (inactive) in [1], -93.9% (inactive) in assay [2], 10.9% (inactive) in [4] and 5.19% (inactive) in [9]. This molecule registered a nuclei count in assay [2] of 147%. The results for the z-score in [3] (setting [10]), in assay [3] (setting [11]) and in assay [3] (setting [12]) were 0.303, 0.327 and 2.25, respectively. Moreover, the fluorescence slope in assay [5] was -0.467 (inactive); in [7] it was 0.00772 (inactive). Further, the NADPH fluorescence slope in assay [6] is -0.000102 (inactive). The molecule was classed as inactive in assay [8].
With `COc1ccc2[nH]c(C)c(C(=O)CN3CCOCC3)c2c1`, the cell count in [1] amounted to 640. In addition, the inhibition in [1] was 7.2% (inactive); in assay [2], -85.7% (inactive); in assay [4] it was -1.98% (inactive); in [9] it was 13.2% (inactive). In assay [2], this molecule displayed a nuclei count of 184%. For the same molecule, the z-score in assay [3] (setting [10]) is -1.08; in assay [3] (setting [11]), 1.22; in assay [3] (setting [12]), 0.499. The fluorescence slope is -0.466 (inactive) in assay [5] and 0.00952 (inactive) in [7]. Moreover, the NADPH fluorescence slope in [6] is -6.6e-05 (inactive). In addition, in assay [8], the call was inactive.
For the molecule `N#Cc1nc(-c2cccs2)oc1NCc1ccccc1Cl`, in assay [1], the cell count stood at 657. The inhibition in assay [1] was 3.4% (inactive); in [2], -84% (inactive); in [4] it was 1.63% (inactive); in [9], -1.01% (inactive). In assay [2], the nuclei count amounted to 107%. The results for the z-score in assay [3] (setting [10]), in [3] (setting [11]) and in assay [3] (setting [12]) were -2.24, 1.03 and 1.6, respectively. Further, the fluorescence slope is -0.513 (inactive) in assay [5] and 0.00761 (inactive) in assay [7]. For the same molecule, the NADPH fluorescence slope in [6] is -3.2e-05 (inactive). In [8], the outcome was inactive.
As to `COCCCNC(=O)c1c(N)n(/N=C/c2ccccn2)c2nc3ccccc3nc12`, in assay [1], the cell count turned out to be 736. The inhibition in assay [1] is 7.3% (inactive); in assay [2], 5.4% (inactive); in assay [4] it was -1.12% (inactive); in assay [9], 82.5% (active). Also, in assay [2], the nuclei count is 148%. The values for the z-score in [3] (setting [10]), in assay [3] (setting [11]) and in assay [3] (setting [12]) were 0.26, 1.28 and 1.17, respectively. Moreover, the fluorescence slope was -0.424 (inactive) in [5] and 0.00553 (inactive) in [7]. Also, the NADPH fluorescence slope in assay [6] was -5.6e-05 (inactive). Further, the molecule was classed as inactive in [8].
`CSc1nc2[nH]c3c(c2c2nncn12)CC(C)(C)OC3`: the cell count in assay [1] came to 554. Further, the inhibition in assay [1] is -4.9% (inactive); in assay [2], -169% (inactive); in assay [4], 5.42% (inactive); in [9], -2.07% (inactive). In addition, the nuclei count in [2] was determined as 129%. In addition, the z-score was 0.946 in [3] (setting [10]), 0.54 in assay [3] (setting [11]) and -1.06 in [3] (setting [12]). The fluorescence slope in assay [5] was -0.511 (inactive); in assay [7], 0.00422 (inactive). In addition, in assay [6], the NADPH fluorescence slope is -8.3e-05 (inactive). Further, the molecule was classed as inactive in [8].
For `CC1(C)CC(=O)C2=C(C1)OC(N)=C(C#N)C2C1C=CCCC1` (centres undefined), in assay [1], the cell count came out at 725. In addition, the inhibition was -1.5% (inactive) in assay [1], -74.9% (inactive) in assay [2], 7.83% (inactive) in assay [4] and 9.73% (inactive) in [9]. In assay [2], this molecule displayed a nuclei count of 173%. Also, the z-score was -0.465 in [3] (setting [10]), 0.0637 in [3] (setting [11]) and 1.38 in assay [3] (setting [12]). Besides, the fluorescence slope is -0.43 (inactive) in assay [5] and 0.00473 (inactive) in [7]. Further, in assay [6], the NADPH fluorescence slope is -5.1e-05 (inactive). Further, the call in assay [8] was inactive.
Regarding `COc1cc(N2CCCC2)c(OC)cc1/C=c1/sc2nc3ccccc3n2c1=O`, the cell count in assay [1] worked out at 499. The inhibition in assay [1] is -8.5% (inactive); in assay [2] it was -137% (inactive); in [4], 39.3% (inactive); in assay [9], 3.75% (inactive). In assay [2], this molecule displayed a nuclei count of 155%. The z-score in [3] (setting [10]) was -1.29; in assay [3] (setting [11]) it was 0.0669; in assay [3] (setting [12]), -0.774. Besides, the fluorescence slope in assay [5] is -0.438 (inactive); in assay [7], 0.00712 (inactive). The NADPH fluorescence slope in [6] was -3.3e-05 (inactive). For the same molecule, the result in assay [8] was inactive.
Turning to `COc1ccc(CC(=O)Nc2cccc(-c3nnc(-c4ccco4)o3)c2)cc1`, the cell count in assay [1] came to 671. Besides, the inhibition was -0.9% (inactive) in assay [1], 6.2% (inactive) in assay [2], -15.1% (inactive) in assay [4] and 0.83% (inactive) in assay [9]. Besides, the nuclei count in [2] came out at 177%. Moreover, the z-score is -0.286 in assay [3] (setting [10]), 1.67 in [3] (setting [11]) and 1.63 in assay [3] (setting [12]). Also, the fluorescence slope was -0.475 (inactive) in [5] and 0.00587 (inactive) in assay [7]. The NADPH fluorescence slope in [6] was -8e-05 (inactive). Also, the result in assay [8] was inactive.
Turning to `Cc1ccc(C(=O)C2=C(O)C(=O)N(CCN3CCOCC3)C2c2ccccn2)o1` (centres undefined), the cell count in [1] was 403. The inhibition in [1] is 1.7% (inactive); in assay [2], -75.7% (inactive); in assay [4], -0.608% (inactive); in [9], -7.55% (inactive). The molecule further displayed a nuclei count in [2] of 147%. Moreover, the z-score in assay [3] (setting [10]) is -0.208; in assay [3] (setting [11]), -0.969; in assay [3] (setting [12]), -0.257. Besides, the fluorescence slope in assay [5] was -0.474 (inactive); in [7], 0.00402 (inactive). Further, the NADPH fluorescence slope in assay [6] was -0.0001 (inactive). The molecule was called inactive in assay [8].
